The source made the active and inactive calls. The calls are words filed in the database; no cut-off is given here.
Legend:
[1] = Ratio of drug level in tumor to liver of iv dosed C3H/HeJ mouse bearing mouse RIF cells after 24 hrs; assay type: ADME, organism-based; settings: in vivo
How it was run: (§1)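 RIF-bearing C3H mice given ¹²⁴I-labeled photosensitizer (15–200 μCi, tail vein, in saline with 10% ethanol). 3–4 mice killed at each time point, tumor and liver weighed and gamma-counted. Uptake expressed as %ID/g, and tumor to liver ratio taken from the %ID/g values.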

[2] = Ratio of drug level in tumor to liver of iv dosed C3H/HeJ mouse bearing mouse RIF cells after 48 hrs; assay type: ADME, organism-based; settings: in vivo; how it was run: as §1
Mus musculus [3] = assay: Toxicity in C3H/HeJ mouse xenografted with mouse RIF cells at 1 umol/kg, iv irradiated for 30 mins measured after 24 hrs photodynamic therapy; assay type: organism-based; settings: in vivo
How it was run: (§2)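 Female C3H/HeJ mice given 2×10^5 RIF cells intradermally on flank; tumors grown to 4–5 mm diameter. Hair removed, photosensitizer injected iv (0.5, 1.0, 1.5 μmol/kg; five mice/group). At 24 h, unanesthetized restrained mice irradiated over 1 cm² with dye laser, 665 nm, 75 mW/cm², 135 J/cm² (30 min). Daily observation for weight loss, scabbing, regrowth and deaths; sacrifice at 400 mm^3; tumor-free status followed to day 60.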

Mus musculus [4] = assay: Toxicity in C3H/HeJ mouse xenografted with mouse RIF cells at 1.5 umol/kg, iv irradiated for 30 mins measured after 24 hrs photodynamic therapy; assay type: organism-based; settings: in vivo; how it was run: as §2
RIF [5] = assay: Antitumor activity against mouse RIF cells xenografted in C3H/HeJ mouse at 0.50 umol/kg, iv irradiated for 30 mins measured after 24 hrs by photodynamic therapy; assay type: functional, organism-based; settings: tested as the 124I-labelled form; how it was run: as §2
RIF [6] = assay: Antitumor activity against mouse RIF cells xenografted in C3H/HeJ mouse assessed as increase in photosensitizing ability at 1.5 umol/kg, iv irradiated for 30 mins measured after 60 days photodynamic therapy; assay type: functional, organism-based; settings: tested as the 124I-labelled form; how it was run: as §2
[7] = Biodistribution in tumor of iv dosed C3H/HeJ mouse bearing mouse RIF cells after 24 hrs; assay type: ADME, organism-based, Neoplasm; settings: read-out: Drug uptake
How it was run: (§3)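 ¹²⁴I-labeled photosensitizer formulated in saline with 10% ethanol, 15–200 μCi via tail vein into C3H mice bearing RIF tumors (3×10^5 cells sc in axilla, 4–5 mm) or BALB/c mice bearing Colon-26 tumors. 3–4 mice per time point killed at 24, 48, 72, 96 h. Tumor and organs weighed and gamma-counted; uptake given as %ID/g, mean of group.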

[8] = Biodistribution in tumor of iv dosed C3H/HeJ mouse bearing mouse RIF cells after 48 hrs; assay type: ADME, organism-based, Neoplasm; settings: read-out: Drug uptake; how it was run: as §3
[9] = Biodistribution in tumor of iv dosed C3H/HeJ mouse bearing mouse RIF cells after 72 hrs; assay type: ADME, organism-based, Neoplasm; settings: read-out: Drug uptake; how it was run: as §3
[10] = Biodistribution in tumor of iv dosed C3H/HeJ mouse bearing mouse RIF cells after 96 hrs; assay type: ADME, organism-based, Neoplasm; settings: read-out: Drug uptake; how it was run: as §3
[11] = Biodistribution in tumor of iv dosed BALB/c mouse bearing mouse Colon-26 cells after 24 hrs; assay type: ADME, organism-based, Neoplasm; settings: read-out: Drug uptake; how it was run: as §3
[12] = Biodistribution in tumor of iv dosed BALB/c mouse bearing mouse Colon-26 cells after 48 hrs; assay type: ADME, organism-based, Neoplasm; settings: read-out: Drug uptake; how it was run: as §3
[13] = Biodistribution in tumor of iv dosed BALB/c mouse bearing mouse Colon-26 cells after 72 hrs; assay type: ADME, organism-based, Neoplasm; settings: read-out: Drug uptake; how it was run: as §3
[14] = Biodistribution in tumor of iv dosed BALB/c mouse bearing mouse Colon-26 cells after 96 hrs; assay type: ADME, organism-based, Neoplasm; settings: read-out: Drug uptake; how it was run: as §3
[15] = Biodistribution in tumor of iv dosed BALB/c mouse bearing mouse Colon-26 cells assessed as relative uptake value after 48 hrs by PET imaging; assay type: ADME, organism-based, Neoplasm; settings: in vivo
[16] = Biodistribution in tumor of iv dosed C3H/HeJ mouse bearing mouse RIF cells assessed as relative uptake value after 3 days by PET imaging; assay type: ADME, organism-based, Neoplasm; settings: in vivo, 72 h

With CCC1=C(C)c2cc3[nH]c(cc4nc(c5c6[nH]c(cc1n2)c(C)c6C(=O)C5)[C@@H](CCC(=O)N[C@@H]1O[C@H](CO)[C@H](O)[C@H](O)[C@H]1O)[C@@H]4C)c(C)c3C(C)OCc1cccc([124I])c1 (stereo partly specified) the Ratio [1] was 0.05, the Ratio [2] was 0.06 and the Activity (Mus musculus [3]) was “Toxic”. For the same molecule, the Activity (Mus musculus [4]) was “Toxic”.
For CCC1=C(C)c2cc3[nH]c(cc4nc(c5c6[nH]c(cc1n2)c(C)c6C(=O)C5)[C@@H](CCC(=O)OC)[C@@H]4C)c(C)c3C(C)OCc1cccc(I)c1 (stereo partly specified), the Activity (RIF [5]) was “inactive” and the Activity (RIF [6]) was “Active”.
For CCC1=C(C)c2cc3[nH]c(cc4nc(c5c6[nH]c(cc1n2)c(C)c6C(=O)C5)[C@@H](CCC(=O)OC)[C@@H]4C)c(C)c3C(C)OCc1cccc([124I])c1 (stereo partly specified), the tissue uptake at 24 h [7] was 4.1 %ID/g, the Ratio [1] was 0.32 and the Ratio [2] was 0.56. The tissue uptake at 48 h [8] was 2.1 %ID/g, the tissue uptake at 72 h [9] was 0.8 %ID/g and the tissue uptake at 96 h [10] was 0.6 %ID/g. It also gave a tissue uptake at 24 h [11] of 4.6 %ID/g, a tissue uptake at 48 h [12] of 4.4 %ID/g and a tissue uptake at 72 h [13] of 2.5 %ID/g. The tissue uptake at 96 h [14] was 2 %ID/g.
With CCC1=C(C)c2cc3[nH]c(cc4nc(c5c6[nH]c(cc1n2)c(C)c6C(=O)C5)[C@@H](CCC(=O)N[C@@H]1[C@@H](O)[C@H](O)[C@@H](CO)O[C@H]1O)[C@@H]4C)c(C)c3C(C)OCc1cccc([124I])c1 (stereo partly specified) the Ratio [1] was 0.08 and the Ratio [2] was 0.13.
OC[C@H]1O[C@@H](O)[C@H]([18F])[C@@H](O)[C@@H]1O [FLUDEOXYGLUCOSE-F18] showed an Activity [15] of 4 and an Activity [16] of 0.035.
With CCC1=C(C)c2cc3[nH]c(cc4nc(c5c6[nH]c(cc1n2)c(C)c6C(=O)C5)[C@@H](CCC(=O)N[C@@H]1O[C@H](CO)[C@H](O)[C@H](O)[C@H]1O)[C@@H]4C)c(C)c3C(C)OCc1cccc(I)c1 (stereo partly specified) the Activity (RIF [5]) was “inactive”.
